Experimental data from ChEMBL document CHEMBL1165950, “Design and synthesis of new potent anticancer pyrazoles with high FLT3 kinase inhibitory selectivity” (Bioorg Med Chem, 2010).

Legend:
Format in all cases: functional
MDA-MB-468 = experiment: Cytotoxicity against human MDA-MB-468 cells assessed as cell growth at 10 uM; conditions: read-out: Activity
Summary of the method: (§1)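 NCI-60 screen: cells grown in RPMI 1640 with 5% FBS and 2 mM L-glutamine, plated at 5000–40,000 cells/well according to doubling time, and preincubated 24 h at 37 °C, 5% CO2. The single 10 µM dose (DMSO stock) was added, then incubated 48 h. Cells were TCA-fixed and stained with 0.4% SRB, read at 515 nm, and growth % calculated against time-zero and control plates.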

SK-MEL-2 = experiment: Cytotoxicity against human SK-MEL-2 cells assessed as cell growth at 10 uM; conditions: read-out: Activity; summary of the method: as §1
K562 [1] = experiment: Cytotoxicity against human K562 cells assessed as cell growth at 1 uM after 48 hrs by sulforhodamine B assay; conditions: K562, 48 h, read-out: Activity
UACC-62 = experiment: Cytotoxicity against human UACC62 cells assessed as cell growth at 10 uM; conditions: read-out: Activity; summary of the method: as §1
CAKI-1 = experiment: Cytotoxicity against human Caki1 cells assessed as cell growth at 10 uM after 48 hrs by sulforhodamine B assay; conditions: CAKI-1, 48 h, read-out: Activity
CCRF-CEM = experiment: Cytotoxicity against human CCRF-CEM cells assessed as cell growth at 0.01 uM after 48 hrs by sulforhodamine B assay; conditions: read-out: Activity
Summary of the method: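 NCI-60 five-dose screen. Cells were grown in RPMI 1640 with 5% FBS and 2 mM L-glutamine, plated at 5000–40,000 cells/well and preincubated for 24 h. Time-zero plates were TCA-fixed. DMSO-solubilized drug was added at five concentrations (10-fold or ½-log serial dilutions) for 48 h at 37 °C, 5% CO2. Cells were TCA-fixed, stained with 0.4% SRB and read at 515 nm. Percent growth used time-zero, control and test absorbances.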

OVCAR-3 = experiment: Growth inhibition of human OVCAR-3 cells after 48 hrs by sulforhodamine B assay; conditions: OVCAR-3, 48 h; for CC50: read-out: LC50 (the source's name)
Summary of the method: (§2)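 NCI 60-cell screen, five-dose mode. Cells grown in RPMI 1640 with 5% FBS and 2 mM L-glutamine and plated at 5000-40,000 cells/well according to doubling time. After 24 h preincubation, a Tz plate was TCA-fixed. Five concentrations (10-fold or 1/2 log dilutions) were applied for 48 h at 37 °C. SRB staining read at 515 nm. IC50 taken from [(Ti-Tz)/(C-Tz)]×100 = 50.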

SF-295 = experiment: Cytotoxicity against human SF295 cells assessed as cell growth at 0.001 uM after 48 hrs by sulforhodamine B assay; conditions: SF-295, 48 h, read-out: Activity
NCI-H460 = experiment: Cytotoxicity against human NCI-H460 cells assessed as cell growth at 0.01 uM after 48 hrs by sulforhodamine B assay; conditions: NCI-H460, 48 h, read-out: Activity
HOP-92 [2] = experiment: Cytotoxicity against human HOP92 cells assessed as cell growth at 10 uM after 48 hrs by sulforhodamine B assay; conditions: HOP-92, 48 h, read-out: Activity
HOP-92 [3] = experiment: Cytotoxicity against human HOP92 cells assessed as cell growth at 0.01 uM after 48 hrs by sulforhodamine B assay; conditions: HOP-92, 48 h, read-out: Activity
OVCAR-5 = experiment: Cytotoxicity against human OVCAR5 cells assessed as cell growth at 100 nM after 48 hrs by sulforhodamine B assay; conditions: OVCAR-5, 48 h, read-out: Activity
786-0 = experiment: Growth inhibition of human 786-0 cells after 48 hrs by sulforhodamine B assay; conditions: 786-0, 48 h; for CC50: read-out: LC50 (the source's name)
Summary of the method: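 NCI five-dose SRB assay in RPMI 1640 with 5% FBS and 2 mM L-glutamine. Cells were preincubated 24 h, then exposed 48 h at 37 °C to five concentrations (10-fold or half-log serial dilutions from DMSO stocks). TCA fixation, SRB staining, and absorbance at 515 nm followed. IC50 was taken where [(Ti−Tz)/(C−Tz)]×100 = 50, with Tz as time-zero cell density.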

TK-10 = experiment: Cytotoxicity against human TK10 cells assessed as cell growth at 1 uM after 48 hrs by sulforhodamine B assay; conditions: TK-10, 48 h, read-out: Activity
HCC 2998 = experiment: Cytotoxicity against human HCC2998 cells assessed as cell growth at 0.001 uM after 48 hrs by sulforhodamine B assay; conditions: HCC 2998, 48 h, read-out: Activity
U-251 = experiment: Cytotoxicity against human U251 cells assessed as cell growth at 1 uM after 48 hrs by sulforhodamine B assay; conditions: U-251, 48 h, read-out: Activity
K562 [4] = experiment: Cytotoxicity against human K562 cells assessed as cell growth at 10 uM; conditions: read-out: Activity
Summary of the method: (§3)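 Single-dose NCI-60 screen at 10 µM. Cells were grown in RPMI 1640 with 5% FBS and 2 mM L-glutamine, then treated for 48 h at 37 °C. Protein was measured by SRB staining with absorbance at 515 nm. Percentage growth was recorded, and inhibition percentage was calculated as 100 minus growth percentage.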

HCT-15 = experiment: Cytotoxicity against human HCT15 cells assessed as cell growth at 10 uM; conditions: read-out: Activity; summary of the method: as §3
SF-268 = experiment: Cytotoxicity against human SF268 cells assessed as cell growth at 0.01 uM after 48 hrs by sulforhodamine B assay; conditions: SF-268, 48 h, read-out: Activity
MDA-MB-231 = experiment: Cytotoxicity against human MDA-MB-231 cells assessed as cell growth at 1 uM after 48 hrs by sulforhodamine B assay; conditions: MDA-MB-231, 48 h, read-out: Activity
SNB-19 = experiment: Cytotoxicity against human SNB19 cells assessed as cell growth at 10 uM; conditions: read-out: Activity; summary of the method: as §1
HL-60(TB) [5] = experiment: Cytotoxicity against human HL-60(TB) cells assessed as cell growth at 10 uM after 48 hrs by sulforhodamine B assay; conditions: HL-60, 48 h, read-out: Activity
Summary of the method: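 NCI 60-cell panel. Cells are grown in RPMI 1640 with 5% FBS and 2 mM L-glutamine, seeded at 5000–40,000 cells/well according to doubling time, and preincubated 24 h. Time-zero plates are TCA-fixed. Compound from DMSO stock is given at five 10-fold or 1/2-log concentrations for 48 h at 37 °C, 5% CO2. Suspension cells are fixed with 80% TCA (final 16%) and SRB-stained, with absorbance at 515 nm. Percent growth is derived from Tz, control and test readings.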

HL-60(TB) [6] = experiment: Cytotoxicity against human HL-60(TB) cells assessed as cell growth at 10 uM; conditions: read-out: Activity
Summary of the method: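 NCI 60-cell panel screen at a single concentration of 10 µM. Cells are grown in RPMI 1640 with 5% FBS and 2 mM L-glutamine and read by SRB protein staining at 515 nm. Percent growth is measured relative to time-zero and untreated controls; inhibition % is 100 minus growth %.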

MDA-MB-435 = experiment: Growth inhibition of human MDA-MB-435 cells after 48 hrs by sulforhodamine B assay; conditions: MDA-MB-435, 48 h; for CC50: read-out: LC50 (the source's name); summary of the method: as §2

| SMILES | growth at 10 µM (MDA-MB-468) | growth at 10 µM (SK-MEL-2) | growth at 1 µM (K562 [1]) | growth at 10 µM (UACC-62) | growth at 10 µM (CAKI-1) | growth at 0.01 µM (CCRF-CEM) | GI50 (OVCAR-3) | growth at 0.001 µM (SF-295) | growth at 0.01 µM (NCI-H460) | growth at 10 µM (HOP-92 [2]) | growth at 0.01 µM (HOP-92 [3]) | growth at 0.1 µM (OVCAR-5) | GI50 (786-0) | TGI (786-0) | CC50 (786-0) | growth at 1 µM (TK-10) | growth at 0.001 µM (HCC 2998) | growth at 1 µM (U-251) | growth at 10 µM (K562 [4]) | growth at 10 µM (HCT-15) | other results |
| --- | --- | --- | --- | --- | --- | --- | --- | --- | --- | --- | --- | --- | --- | --- | --- | --- | --- | --- | --- | --- | --- |
| COc1cc(C)cc(-c2c(-c3ccnc(-c4ccc(C(C)=O)cc4)c3)cnn2CC#N)c1 | 26% | 73.7% | 4% | 49.6% | 25% | 93% | 2.61 µM | 98% | 98% | -1% | 69% | 89% | 3.11 µM | > 100 µM | > 100 µM | 43% | 95% | 4% | 30.1% | 53.3% | TGI (OVCAR-3): 8.05 µM; CC50 (OVCAR-3): > 100 µM; growth at 0.01 µM (SF-268): 96%; growth at 1 µM (MDA-MB-231): 21%; growth at 10 µM (SNB-19): 73.7%; growth at 10 µM (HL-60(TB) [5]): -3%; growth at 10 µM (HL-60(TB) [6]): 57%; GI50 (MDA-MB-435): 1.93 µM; TGI (MDA-MB-435): > 100 µM; CC50 (MDA-MB-435): > 100 µM |
| Cc1cc(O)cc(-c2nn(CC#N)cc2-c2ccnc(-c3ccc(Oc4ccccc4)cc3)c2)c1 | 6.32% | 73.9% | -13% | 68.1% | -67% | 93% | 1.88 µM | 99% | 100% | -65% | 59% | 82% | 2.14 µM | 5.38 µM | 18.9 µM | 19% | 96% | -97% | 15% | 4.26% | TGI (OVCAR-3): 3.95 µM; CC50 (OVCAR-3): 8.29 µM; growth at 0.01 µM (SF-268): 91%; growth at 1 µM (MDA-MB-231): -13%; growth at 10 µM (SNB-19): 72.8%; growth at 10 µM (HL-60(TB) [5]): -10%; growth at 10 µM (HL-60(TB) [6]): 44.3%; GI50 (MDA-MB-435): 2.32 µM; TGI (MDA-MB-435): 6.84 µM; CC50 (MDA-MB-435): 60.6 µM |
| COc1cc(C)cc(-c2nn(CC#N)cc2-c2ccnc(-c3ccc(N(C)C)cc3)c2)c1 | -48.4% | 40.8% | 4% | 19.1% | -11% | 100% | 0.204 µM | 93% | 106% | -13% | 93% | 79% | 0.42 µM | 5.43 µM | > 100 µM | 29% | 106% | -5% | 9.86% | 8.19% | TGI (OVCAR-3): 0.448 µM; growth at 0.01 µM (SF-268): 90%; growth at 1 µM (MDA-MB-231): -15%; growth at 10 µM (SNB-19): 15.9%; growth at 10 µM (HL-60(TB) [5]): -27%; growth at 10 µM (HL-60(TB) [6]): 1.48%; GI50 (MDA-MB-435): 0.235 µM; TGI (MDA-MB-435): 0.613 µM; CC50 (MDA-MB-435): > 100 µM |
| Cc1cc(O)cc(-c2nn(CC#N)cc2-c2ccnc(-c3ccc(N(C)C)cc3)c2)c1 | -13.9% | 43.2% | 7% | 25.1% | -31% | 96% | 1.91 µM | 93% | 102% | -12% | 85% | 97% | 3.41 µM | 16.6 µM | > 100 µM | 44% | 91% | 8% | 19.5% | 22.9% | TGI (OVCAR-3): 4.78 µM; CC50 (OVCAR-3): 21.2 µM; growth at 0.01 µM (SF-268): 90%; growth at 1 µM (MDA-MB-231): 11%; growth at 10 µM (SNB-19): 46.4%; growth at 10 µM (HL-60(TB) [5]): -16%; growth at 10 µM (HL-60(TB) [6]): 7.44%; GI50 (MDA-MB-435): 1.01 µM; TGI (MDA-MB-435): 3.21 µM; CC50 (MDA-MB-435): > 100 µM |
| COc1cc(C)cc(-c2c(-c3ccnc(-c4ccc(N(C)C)cc4)c3)cnn2CC#N)c1 | -23.1% | 49.3% | -5% | 20.3% | -25% | 73% | 0.03 µM | 83% | 35% | -26% | -9% | 53% | 0.0853 µM | > 100 µM | > 100 µM | 31% | 96% | 6% | 9.74% | 8.33% | CC50 (OVCAR-3): > 100 µM; growth at 0.01 µM (SF-268): 29%; growth at 1 µM (MDA-MB-231): 17%; growth at 10 µM (SNB-19): 26.5%; growth at 10 µM (HL-60(TB) [5]): -20%; growth at 10 µM (HL-60(TB) [6]): -5.87%; GI50 (MDA-MB-435): 0.0226 µM; TGI (MDA-MB-435): 0.0669 µM; CC50 (MDA-MB-435): > 100 µM |
| COc1cc(C)cc(-c2nn(CC#N)cc2-c2ccc(-c3cccc(C(C)=O)c3)nc2)c1 | -30.5% | 35.4% | 5% | 27.2% | -18% | 94% | 1.34 µM | 99% | 104% | -17% | 80% | 68% | 3.52 µM | 93 µM | > 100 µM | 2% | 87% | 6% | 16.4% | 23.4% | TGI (OVCAR-3): 3.3 µM; CC50 (OVCAR-3): 8.13 µM; growth at 0.01 µM (SF-268): 94%; growth at 1 µM (MDA-MB-231): 13%; growth at 10 µM (SNB-19): 27.8%; growth at 10 µM (HL-60(TB) [5]): -8%; growth at 10 µM (HL-60(TB) [6]): 8.33%; CC50 (MDA-MB-435): > 100 µM |
